Laboratory results from PubChem BioAssay AID2632 (Broad Institute, 2010).

System: T. cruzi in NIH3T3, immunofluorescence replication, 4 d
Test: amastigote replication in infected NIH3T3 cells – imaging, immunofluorescence, NIH3T3 host cells, mechanism study for T. cruzi infection inhibitor project, late-stage follow-up (AID 2632)
Details: active compounds read low
Method in brief: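 Material: T. cruzi-infected NIH3T3 cells; reagent: T. cruzi trypomastigotes at 100 parasites per host cell; dosing: one dose, 10× IC50; schedule: 2 h parasite infection, then 4-day compound exposure; detection: immunofluorescence imaging with anti-T. cruzi antibody and DAPI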

`Cc1ccc(NC(=O)CCC(=O)N/N=C/c2ccc([N+](=O)[O-])o2)cc1C` showed a percent infected cells with replication (at 0.16 µM) of 0%.
`Fc1ccc(CCNCc2ccc(Cl)c(Cl)c2)cc1` showed a percent infected cells with replication (at 1.22 µM) of 0%.
Work on `COC(=O)N/N=C/c1ccc([N+](=O)[O-])o1` yielded a percent infected cells with replication (at 4.69 µM) of 8%.
Work on `CSc1ccc(CN2CCCC(CNC(=O)c3ccc(F)cc3)C2)cc1` (configuration not stated) yielded a percent infected cells with replication (at 1.2 µM) of 6%.
`CCOc1ccc2oc(=O)cc(CN3CCN(Cc4ccccc4)CC3)c2c1` was tested, and the percent infected cells with replication (at 2.16 µM) was 0%.
`CC(C)Oc1cccc(C(=O)C2CCCN(Cc3cnc(N4CCCC4)s3)C2)c1` (configuration not stated) showed a percent infected cells with replication (at 1.4 µM) of 2%.
Compound `O=C(CNc1cccc2ccccc12)N/N=C/c1ccc([N+](=O)[O-])o1` has a percent infected cells with replication (at 0.64 µM) of 6%.
`CN(Cc1ccccc1)C(=O)C1CCCN(Cc2cccc(Cl)c2)C1` (configuration not stated) showed a percent infected cells with replication (at 1.1 µM) of 0%.
Compound `COc1ccc(CCN(C)C(=O)C2CCCN(Cc3ccc(OC)c(OC)c3)C2)cc1OC` (configuration not stated) has a percent infected cells with replication (at 1 µM) of 6%.
Compound `CCCn1ncc(CN2CCCC(C(=O)c3cccc(OC(C)C)c3)C2)c1C` (configuration not stated) has a percent infected cells with replication (at 0.54 µM) of 4%.
In the case of `CCn1ncc(CN2CCCC(C(=O)c3cccc(OC(C)C)c3)C2)c1C` (configuration not stated), the percent infected cells with replication (at 0.32 µM) is reported as 2%.
Work on `CC(C)c1cccc(OCCCCN(C)C)c1` yielded a percent infected cells with replication (at 5.87 µM) of 0%.
For `COc1cc(C(=O)NCCC(C)C)ccc1OCc1ccc(Cl)cc1Cl`, the percent infected cells with replication (at 13 µM) was 0%.
In the case of `CC(=O)c1cccc(CN2CCCC(CCC(=O)NCc3ccc(F)c(F)c3)C2)c1` (configuration not stated), the percent infected cells with replication (at 0.7 µM) is reported as 8%.
`CC1CCCN(C(=O)Cc2cn(Cc3cccc(Cl)c3)c3ccccc23)C1` (configuration not stated) was tested, and the percent infected cells with replication (at 17.9 µM) was 0%.
With `CC(C)Oc1cccc(C(=O)C2CCCN(Cc3cnn(C(C)C)c3)C2)c1` (configuration not stated) the percent infected cells with replication (at 0.38 µM) was 0%.
`COc1ccccc1/C=C/C(=O)OCCCN(C)C` showed a percent infected cells with replication (at 7.93 µM) of 6%.
`O=C(NCC1CCCN(Cc2cccc(C(F)(F)F)c2)C1)c1ccc(F)cc1` (configuration not stated) showed a percent infected cells with replication (at 1.11 µM) of 2%.
In the case of `O=C(Cc1cn(Cc2cccc(Cl)c2)c2ccccc12)N1CCCCCC1`, the percent infected cells with replication (at 17.5 µM) is reported as 2%.
In the case of `OC(COc1ccc2ccccc2c1Br)Cn1ccnc1` (configuration not stated), the percent infected cells with replication (at 5.01 µM) is reported as 2%.
`O=S(=O)(NCC(c1cccnc1)N1CCN(c2ccc(F)cc2)CC1)c1ccccc1` (configuration not stated) gave a percent infected cells with replication (at 0.66 µM) of 0%.
With `CC1CC(C)CN(CCOCCSc2ccccc2)C1` (configuration not stated) the percent infected cells with replication (at 0.89 µM) was 2%.
In the case of `CC(C)=CCCC(C)CN(C)CCc1ccccn1` (configuration not stated), the percent infected cells with replication (at 0.83 µM) is reported as 2%.
For `CCc1ccc2nc(N(CCN(C)C)C(=O)c3ccc4ncsc4c3)sc2c1`, the percent infected cells with replication (at 0.87 µM) was 2%.
For `COCc1cc(CN2CCCC(CNC(=O)c3ccc(F)cc3)C2)ccc1OC` (configuration not stated), the percent infected cells with replication (at 1.18 µM) was 0%.
Compound `Cc1ccccc1OCCCCCn1ccnc1` has a percent infected cells with replication (at 5.3 µM) of 4%.
`CC(C)(C)OC(=O)N/N=C\c1ccc([N+](=O)[O-])s1` showed a percent infected cells with replication (at 27 µM) of 2%.
